Measurements from different studies.
Protocols differ between the studies behind these lines.
AChE: AChE (Phlebotomus papatasi, UniProt M1F887)
M-phase phosphoprotein 8 chromodomain: M-phase phosphoprotein 8, chromodomain (Homo sapiens, UniProt Q99549)
ESR1: Estrogen receptor (ESR1, Homo sapiens, UniProt P03372)
HTR1A: 5-hydroxytryptamine receptor 1A (HTR1A, Homo sapiens, UniProt P08908)

Structure (SMILES) | target | effect on | action | method | quantity | result
CNC(=O)Oc1ccc2c(c1)[C@]1(C)CCN(C)[C@@H]1N2C | AChE | enzyme activity | inhibitor | – | IC50 | 9 nM
CCN(CCCC[C@H](NC(=O)[C@H](CC(C)C)NC(=O)[C@H](C)NC(=O)[C@H](CC1CCCCC1)NC(=O)c1cccnc1)C(=O)N[C@@H](CO)C(N)=O)C(C)C | M-phase phosphoprotein 8 chromodomain | cell-free assay | – | TR-FRET | IC50 | 1500 nM
C[C@]12CC[C@H]3[C@@H](CCC4=C[C@@H](O)CC[C@@H]43)[C@@H]1CC[C@@H]2O | ESR1 | ligand displacement | – | – | IC50 | 134 nM
CCN(CCCC[C@H](NC(=O)[C@H](C)NC(=O)[C@H](C)NC(=O)[C@H](Cc1ccccc1)NC(=O)c1cccnc1)C(=O)N[C@@H](CO)C(N)=O)C(C)C | M-phase phosphoprotein 8 chromodomain | cell-free assay | – | TR-FRET | IC50 | 3400 nM
NCCc1c[nH]c2ccc(F)cc12 | HTR1A | ligand displacement | – | radioligand | Ki | 18 nM
C=CC[N+](C)(C)c1ccc(CCC(=O)CCc2ccc([N+](C)(C)CC=C)cc2)cc1 | AChE | enzyme activity | inhibitor | – | IC50 | 30 nM
NCCc1c[nH]c2ccc(Cl)cc12 | HTR1A | ligand displacement | – | radioligand | Ki | 5.5 nM
C[C@]1(O)CC[C@H]2[C@@H]3CCC4=CC(=O)CCC4=C3CC[C@@]21C | ESR1 | reporter gene | agonist | – | EC50 | 4230 nM
